{"data": "Assay results from different studies", "target": "Macrophage-stimulating protein receptor (MST1R, Homo sapiens, UniProt Q04912)", "note": "Lines come from different studies, so protocols differ."}
{"Structure (SMILES)": "Cc1cnn2ncc(-c3ccnc(N(C)C)n3)c2c1", "test": "binding", "conditions": "1 µM", "remaining binding [%]": 71}
{"Structure (SMILES)": "C[C@@H](c1ccc(-n2cnc3c(N)ncnc32)cc1)N1CCc2nn(C)c(Cc3ccccc3)c2C1=O", "test": "binding, competition with immobilised ligand", "conditions": "0.1 µM", "remaining binding [%]": 83}
{"Structure (SMILES)": "c1cncc(-c2cccc(Nc3nccc(NC4CCCCC4)n3)c2)c1", "test": "binding, competition with immobilised ligand", "conditions": "10 µM", "remaining binding [%]": 78}
{"Structure (SMILES)": "O=C(O)[C@H]1[C@H](Cn2nnc3ccccc3c2=O)CC[C@@H]1C(=O)c1ccc(OCCC2CCOCC2)cc1", "test": "cell-free assay, competition with immobilised ligand", "conditions": "1 µM", "remaining binding [%]": 96}
{"Structure (SMILES)": "F[C@@H]1CCN(c2nccc(-c3cnn4ncccc34)n2)C1", "test": "binding", "conditions": "1 µM", "remaining binding [%]": 100}
{"Structure (SMILES)": "O=C(c1ccc(Nc2ncc(Cl)c(-c3ccc(Cl)s3)n2)cc1)N1CCC(N2CCCC2)CC1", "test": "binding, competition with immobilised ligand", "conditions": "1 µM", "remaining binding [%]": 43}
{"Structure (SMILES)": "FC(F)(F)Oc1cccc(-c2cnc3ccc(-c4ccncc4)nn23)c1", "test": "cell-free assay, competition with immobilised ligand", "conditions": "5 µM", "remaining binding [%]": 79}
{"Structure (SMILES)": "O=C(NCCCN1CCOCC1)c1ccc(Nc2ncc(Cl)c(-c3ccc(Cl)s3)n2)cc1", "test": "binding, competition with immobilised ligand", "conditions": "1 µM", "remaining binding [%]": 67}
{"Structure (SMILES)": "CO[C@@H](C)c1c(Nc2ccc([C@@H](N(C)C(=O)C3CCS(=O)(=O)CC3)C(F)(F)F)cc2)cnc2cc(Cl)nn12", "test": "cell-free assay, competition with immobilised ligand", "conditions": "1 µM", "remaining binding [%]": 100}
{"Structure (SMILES)": "O=C(Nc1c[nH]nc1C(=O)NC1CCNCC1)c1cc(F)cc(F)c1", "test": "binding, competition with immobilised ligand", "conditions": "1 µM", "remaining binding [%]": 100}
{"Structure (SMILES)": "Cc1c[nH]c2nccc(Oc3c(F)cc(Nc4cc(Cl)nc(N)n4)cc3F)c12", "test": "cell-free assay, competition with immobilised ligand", "conditions": "0.1 µM", "remaining binding [%]": 74}
{"Structure (SMILES)": "C=CC(=O)N1CCC(C(=O)NCC(=O)N2CCN(c3nc(-c4cnc(N)nc4C(F)F)nc(N4CCOCC4)n3)CC2)CC1", "test": "binding, competition with immobilised ligand", "conditions": "1 µM", "remaining binding [%]": 100}
{"Structure (SMILES)": "COc1ccnn2ncc(-c3ccnc(N(C)C)n3)c12", "test": "binding", "conditions": "1 µM", "remaining binding [%]": 100}
{"Structure (SMILES)": "Cc1nc(N2CC[C@@H](O)C2)ncc1-c1cc(C(F)(F)F)cc2[nH]ncc12", "test": "cell-free assay, competition with immobilised ligand", "conditions": "1 µM", "remaining binding [%]": 100}
{"Structure (SMILES)": "C[C@@H]1CCN(c2nccc(-c3cnn4ncccc34)n2)C1", "test": "binding", "conditions": "1 µM", "remaining binding [%]": 100}
{"Structure (SMILES)": "C[C@@]1(Cc2ccc(C#N)cc2)C(=O)N(c2cc(Cl)cc(Cl)c2)c2ncc(C(=O)NC3(c4nc(C5CCC5)no4)CC3)n21", "test": "cell-free assay, competition with immobilised ligand", "conditions": "1 µM", "remaining binding [%]": 100}
{"Structure (SMILES)": "CC1CCCN1c1nccc(-c2cnn3ncccc23)n1 (stereo not drawn)", "test": "binding", "conditions": "1 µM", "remaining binding [%]": 100}
{"Structure (SMILES)": "COc1cnc(Nc2cccc(S(N)(=O)=O)c2)nc1N1CCN(c2ccccc2)CC1", "test": "binding, competition with immobilised ligand", "conditions": "1 µM", "remaining binding [%]": 99}
{"Structure (SMILES)": "N[C@H]1CCN(c2nccc(-c3cnn4ncccc34)n2)C1", "test": "binding", "conditions": "1 µM", "remaining binding [%]": 82}
{"Structure (SMILES)": "CNC(=O)Nc1ccc2c(c1)[C@@]1(CC2)OC(=O)N(CC(=O)N(Cc2ccc(F)cc2)[C@@H](C)C(F)(F)F)C1=O", "test": "cell-free assay, competition with immobilised ligand", "conditions": "1 µM", "remaining binding [%]": 100}
{"Structure (SMILES)": "O=C(NCCCN1CCOCC1)c1ccc(Nc2nccc(-c3cc4ccccc4s3)n2)cc1", "test": "binding, competition with immobilised ligand", "conditions": "1 µM", "remaining binding [%]": 100}
